Source: PubChem BioAssay
TPT1 inh: inhibitors of Candida albicans tRNA 2'-phosphotransferase TPT1; recombinant caTPT1, FP RNA substrate dephosphorylation; inhibition, % at 5 µM; hit rate 0.81% among 300,000; AID 1962;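 active = inhibition above the mean of all tested compounds plus 3 SD, set per screening campaign, cut at about 24% in these data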;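 also: plate controls were DMSO alone for no effect and ferristatin control at 100 nM for full effect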
CRFBP-R2 block: CRF-BP/CRF-R2 complex antagonism | HEK293 CRF-R2/CRF-BP, CRF-induced calcium fluorescence | inhibition, % at 11.8 µM | hit rate 0.59% among 350,000 | AID 588475;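 active = inhibition of the ligand-induced calcium signal above about 50% at the single tested concentration, limit read from the data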
Rpn11 block: Rpn11 (human) deubiquitinase inhibition. O00487. human 26S proteasome, Ub4-pepOG fluorescence polarization; 20S core pre-blocked with epoxomicin. calls only at 20 µM. hit rate 0.59% among 360,000. AID 588493;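 active = inhibition at 20 µM, scaled to each plate's controls, above about 33%, limit read from the data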
HNF4A DNA FP: change in binding of human HNF4 alpha to DNA | AID 1224865 | HNF4a-FITC DNA binding, fluorescence polarization, 1 h | activity change, % at 10 µM | hit rate 0.3% among 360,000 | P41235; in the data active = activity change above about 30%, passing the limit was not always enough
Target sequence (P41235 whole entry, looked up): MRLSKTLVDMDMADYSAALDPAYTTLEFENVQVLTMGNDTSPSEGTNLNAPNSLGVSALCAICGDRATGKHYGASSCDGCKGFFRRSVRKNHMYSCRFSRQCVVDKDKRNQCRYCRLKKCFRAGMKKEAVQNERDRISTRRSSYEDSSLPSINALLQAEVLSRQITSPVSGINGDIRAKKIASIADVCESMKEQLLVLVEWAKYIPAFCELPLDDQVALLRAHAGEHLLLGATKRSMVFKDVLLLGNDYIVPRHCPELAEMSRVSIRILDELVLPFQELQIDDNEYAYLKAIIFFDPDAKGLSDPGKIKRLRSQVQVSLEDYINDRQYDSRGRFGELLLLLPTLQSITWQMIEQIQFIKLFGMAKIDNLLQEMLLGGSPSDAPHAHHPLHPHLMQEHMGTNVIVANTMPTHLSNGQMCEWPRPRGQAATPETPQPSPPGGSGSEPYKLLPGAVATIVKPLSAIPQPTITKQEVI
CRFR2-BP ag: CRF-BP/CRF-R2 complex agonism | HEK293 CRF-R2/CRF-BP, calcium dye fluorescence (FLIPR); percent of saturating CRF peptide response | activation, % at 13.2 µM | hit rate 0.46% among 350,000;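 active = activation of at least 50%, plus an integration ratio under a set limit after plate pattern correction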;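 also: plate controls were neutral control wells without compound for no effect and CRF at EC100 for full effect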
CSN inh: CSN deneddylation inhibition; inhibition, % at 12.5 µM; Purified CSN, SCF-Nedd8-OG deneddylation, fluorescence polarization; Q92905; hit rate 0.38% among 360,000;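 active = pattern-corrected inhibition above about 35%, with an unprinted fluorescence ratio check between 0.5 and 1.5, limit read from the data, passing the limit was not always enough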;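 also: 0% = enzyme with substrate and 100% = substrate without enzyme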
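Material: human Csn5 produced in HEK293T cells; Input: enzyme 0.24 nM; Reagent: SCFSkp2-Nedd8OG substrate at 10 nM final; Dosing: 12.5 µM compound; Incubation: 90 min reaction at room temperature; Detection: fluorescence polarization of the substrate; Evaluation: % inhibition of substrate cleavage by Csn5; Control set: substrate-only high control, full reaction low control.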
Rpn11 inh conf: confirmation of human proteasome Rpn11 inhibitors | shares compounds with Rpn11 block | purified human 26S proteasome, Ub4-pepOG fluorescence polarization; proteasome pretreated with epoxomicin | inhibition, % at 20 µM | hit rate 29% among 1,900 | AID 602318
MMP-2 inh: blocks human MMP-2, flagging nonselective RPN11 hits; recombinant MMP-2, FRET peptide cleavage fluorescence; hit rate 4% among 1,900; shares compounds with Rpn11 block; inhibition, % at 20 µM; AID 602330;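 also: human MMP-2 activated beforehand with APMA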
Thrombin inh: counter-screen for RPN11 inhibitors: inhibition of bovine thrombin; shares compounds with Rpn11 block; bovine thrombin cleavage of Ub4-pepOG, fluorescence polarization; inhibition, % at 20 µM; hit rate 13% among 1,900; AID 602333;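 active = mean inhibition at least 40% at 20 µM, or signal 3 deviations below plate average, so some actives read negative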;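 also: plate controls were thrombin with DMSO for no effect and buffer wells lacking thrombin for full effect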
* marks the source's active call; other numbers are inactive results; i = inactive; nt = no result given; + = active, no number. An excerpt weighted towards active compounds, which were near 2.3% of everything screened. Rule as the data show it, unless noted: active = inhibition above about 40%; inactive = the rest.

SMILES	TPT1 inh	CRFBP-R2 block	Rpn11 block	HNF4A DNA FP	CRFR2-BP ag	CSN inh	Rpn11 inh conf	MMP-2 inh	Thrombin inh
CCC(C(=O)NC1CCCCCC1)c1ccccc1 (stereo not given)	0	13	i	3	-5	1	nt	nt	nt
Nc1ccc(C(=O)Nc2ccccc2C(=O)O)cc1	5	18	i	0	-2	2	nt	nt	nt
C/C(=N\NC(=O)c1ccc(NS(=O)(=O)c2cccs2)cc1)c1ccncc1	0	1	i	2	-2	0	nt	nt	nt
CCCn1nc(C(=O)NC2CCCCCC2)c2ccccc2c1=O	nt	-7	i	0	0	-4	nt	nt	nt
Cc1ccc(CSCC(=O)N/N=C/c2ccc(OCC(=O)Nc3ccc(C)cc3)cc2)cc1	8	7	+	1	4	12	80*	19	12
COC(=O)c1sc(-c2ccc(C(C)(C)C)cc2)cc1NC(=O)c1ccccc1C(=O)O	-5	19	i	-6	3	3	nt	nt	nt
COC(=O)c1ccccc1NC(=O)CN1CCN(Cc2ccccc2)CC1	6	-6	+	-28	0	-1	-24	6	-26
N#C/C(=C\c1ccc(OC(=O)c2ccc(Br)s2)cc1)c1nc2ccccc2[nH]1	2	-37	+	-2	11	-1	-8	-13	-22
Cc1cccc(NCc2nc(-c3ccccc3)no2)c1	-2	24	i	1	-3	5	nt	nt	nt
Cc1ccc(NC(=O)CN2C(=O)N/C(=C\c3ccco3)C2=O)cc1	nt	3	+	4	-2	6	-9	-7	-11
CCOc1ccc(C(=O)Nc2ccccc2N2CCN(C(=O)c3ccccc3)CC2)cc1[N+](=O)[O-]	-1	7	i	0	1	-5	nt	nt	nt
COc1ccc(C)c(-n2c(=O)n(Cc3ccccc3)c(=O)c3[nH]cnc32)c1	-1	-12	i	7	-3	-3	nt	nt	nt
O=C(NCCc1ccccc1)C(=O)c1c(-c2ccccc2)cc2ccccn12	1	-1	i	-2	1	-12	nt	nt	nt
COC(=O)c1ccc(NC(=O)Cn2nc(-c3ccncc3)nc2SCC(=O)Nc2nccs2)cc1	9	5	+	8	2	8	22	-14	7
COc1ccc(Cc2c(-c3ccc(C)cc3)nc3ccc(Cl)cn23)c(C)c1	nt	nt	+	18	nt	9	52*	24	37
CCOc1ccc2nc(NC(=O)Cn3[nH]c(=O)c4ccccc4c3=O)sc2c1	21	6	+	33	-2	14	56*	-4	25
O=C(CSc1nc(-c2ccccc2)c(-c2ccccc2)[nH]1)N1CCN(S(=O)(=O)c2ccccc2)CC1	3	6	+	-5	4	-5	-3	-5	6
O=C(NCc1ccc(F)cc1)c1cccc2c1C(=O)c1ccc(N3CCOCC3)cc1S2(=O)=O	nt	-2	+	23	28	11	54*	-11	30
CC(NC(=O)Cc1ccc(NC2=NC3CS(=O)(=O)CC3S2)cc1)c1ccccc1 (stereo not given)	-1	-14	i	-1	-1	4	nt	nt	nt
Cc1cc(C)c2c(=O)[nH]c(=O)n(Cc3ccccc3)c2n1	12	-1	+	5	0	27	95*	30	50*
O=C(CCCSc1nc(-c2ccco2)cc(C(F)(F)F)n1)NCc1cccs1	5	40	+	5	-1	4	11	-6	6
C=CCn1c(O)c(C(CC)=NCCN2CCOCC2)c(=O)[nH]c1=O	0	4	i	-1	-1	-1	nt	nt	nt
Cc1cc(C(=O)COC(=O)c2ccc(NC(=O)CC#N)cc2)c(C)n1CCc1ccc(F)cc1	nt	-14	+	15	1	10	23	-19	17
Cc1ccc(NC(=O)N2CCCC2C(=O)Nc2ccc(-n3cnnn3)c(C)c2)cc1 (stereo not given)	-6	16	i	-2	-2	0	nt	nt	nt
O=C(O)c1ccc(COc2ccccc2/C=C2/NC(=O)N(c3cccc(Cl)c3)C2=O)cc1	0	0	+	-4	-3	45*	56*	19	15
SMILES	TPT1 inh	CRFBP-R2 block	Rpn11 block	HNF4A DNA FP	CRFR2-BP ag	CSN inh	Rpn11 inh conf	MMP-2 inh	Thrombin inh
CCS(=O)(=O)C1=NN2C(=N)/C(=C\c3ccc(OC(=O)c4ccco4)c(Br)c3)C(=O)N=C2S1	21	nt	nt	nt	nt	nt	nt	nt	nt
N#C/C(=C\c1ccc2c(c1)OCO2)C(N)=S	-1	5	i	-1	1	2	nt	nt	nt
COc1ccc(CC(=O)Nc2ccc(-c3noc(-c4cc(OC)c(OC)c(OC)c4)n3)cc2)cc1	-1	-8	i	2	4	-7	nt	nt	nt
N#CC(C#N)=Cc1ccc(-c2ccc(S(=O)(=O)N=C(N)N)cc2)o1	8	-3	+	3	5	18	26	76*	11
CCCCCCCC/C=C\CCCCCCCC(=O)O	0	34	i	-7	7	20	nt	nt	nt
COc1ccc(-c2csc(NCCc3nc4cc(Cl)c(N5CCCCC5)cc4n3CCOCCO)n2)cc1	4	-8	+	10	3	7	7	5	1
COc1ccc(-c2ccc(NC(=O)c3ccc(Br)o3)cc2)nn1	0	1	+	1	0	3	13	16	-21
C=CCN1C(=O)C(O)(CC(=O)c2ccc(-n3cccc3)cc2)c2ccccc21 (stereo not given)	-2	5	i	8	0	-4	nt	nt	nt
COc1ccc(COc2ccccc2C(N)=O)cc1F	0	8	i	0	-1	1	nt	nt	nt
COc1ccc(NC(=O)c2cccc3c(-c4cccnc4)coc23)cc1	nt	nt	+	-5	nt	6	42*	-126	4
CCOc1ccc(S(=O)(=O)N2CCN(C(=O)c3cccnc3)CC2)cc1	1	-1	i	0	-1	3	nt	nt	nt
CC(=O)C1CCC2C3CCC4=CC(=O)C=CC4(C)C3C(=O)CC12C (stereo not given)	nt	0	i	1	2	-2	nt	nt	nt
CC(C)NC(=S)N/N=C/c1sc(N2CCCCC2)nc1-c1cccs1	11	-22	+	41*	10	1	46*	34	8
CC(C)c1ccc(NC(=O)CN2C(=O)NC(Cc3c[nH]c4ccccc34)C2=O)cc1 (stereo not given)	nt	-11	i	-21	-2	-5	nt	nt	nt
Cn1c(=O)oc2cc(S(=O)(=O)NCC3CCCO3)ccc21 (stereo not given)	-3	11	+	11	0	15	22	-4	20
O=c1[nH]c2ccccc2nc1Cc1ccccc1	3	-4	i	-1	9	-1	nt	nt	nt
CCCOc1ccc(C(=O)NC(=S)N2CCN(c3cc4c(cc3F)c(=O)c(C(=O)O)cn4CC)CC2)cc1	0	-12	+	-6	-1	-1	-7	-19	-10
NS(=O)(=O)c1ccc2nc(NC(=O)Nc3ccc(F)cc3)sc2c1	10	-14	+	43*	2	23	33	1	23
